High-throughput results from PubChem BioAssay.
NALP3 yeast inh = NALP3 inhibition in yeast. Yeast reconstituted NLRP3/ASC/caspase-1, beta-gal luminescence, 24 h. inhibition, % at 10 µM. actives 0.39% (n = 330,000). AID 2825;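 active means inhibition of 50% or more; inactive means inhibition below 50%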;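 further: plate controls were induced DMSO wells for no effect and uninduced yeast grown without galactose for full effect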
ALR H2O2 inh = human ALR oxidase inhibition via reduced H2O2 | purified ALR, DTT oxidation, H2O2 HRP-luminol luminescence | inhibition, % (concentration not given with the values) | actives 3.8% (n = 290,000);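 active means mean replicate inhibition above about 79%, with every replicate also reaching it, limit read from the data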
Target sequence (P55789 whole entry, looked up): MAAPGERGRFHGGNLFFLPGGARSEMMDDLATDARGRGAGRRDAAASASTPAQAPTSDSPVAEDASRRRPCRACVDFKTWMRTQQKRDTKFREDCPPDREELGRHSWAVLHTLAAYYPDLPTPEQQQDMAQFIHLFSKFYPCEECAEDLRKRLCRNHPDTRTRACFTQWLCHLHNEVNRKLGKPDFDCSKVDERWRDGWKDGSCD
NALP1 inh = blocks the NALP1 inflammasome reconstituted in yeast; S. cerevisiae NALP1/ASC/caspase-1 growth, X-gal OD620, 72 h; actives 0.61% (n = 280,000); inhibition, % at 10 µM; AID 2071; in the data active means inhibition mostly above about 24%, no sharp cut-off; inactive means mostly below about 32%
Calb FLC = C. albicans growth modulation with fluconazole | actives 0.57% (n = 300,000) | growth inhibition, % (no concentration beside the values) | C. albicans CaCi-2 + fluconazole, Alamar Blue growth, 48 h | AID 1979;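 active means growth inhibition above about 58% in most replicates, limit read from the data, passing the limit was not always enough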;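 further: all wells also contain fluconazole at 8 µg/ml as a sub-toxic cotreatment; 0% = median of DMSO wells and 100% = median of geldanamycin control wells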
ATG4B inh = inhibitors of human ATG4B cysteine protease; inhibition, % at 8.33 µM; actives 0.51% (n = 340,000); ATG4B cleavage of LC3-PLA2, NBD-HPC fluorescence, 1 h; in the data active means inhibition above about 40%
Target sequence (Q9Y4P1 whole entry, looked up): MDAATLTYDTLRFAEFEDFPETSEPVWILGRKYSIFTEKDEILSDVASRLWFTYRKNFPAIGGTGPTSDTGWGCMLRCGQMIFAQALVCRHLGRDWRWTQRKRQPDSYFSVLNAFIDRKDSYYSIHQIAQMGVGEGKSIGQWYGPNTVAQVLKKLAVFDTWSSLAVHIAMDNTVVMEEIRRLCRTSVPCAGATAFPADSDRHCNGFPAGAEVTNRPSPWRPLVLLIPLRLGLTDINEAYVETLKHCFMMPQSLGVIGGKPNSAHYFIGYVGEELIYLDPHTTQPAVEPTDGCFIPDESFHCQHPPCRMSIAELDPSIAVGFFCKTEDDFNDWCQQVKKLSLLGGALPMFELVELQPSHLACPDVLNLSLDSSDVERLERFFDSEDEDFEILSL
UCH37 DUB inh = inhibitors of human deubiquitinating enzyme UCH37 | Q9Y5K5 | purified proteasome/UCH37, Ub-AMC cleavage fluorescence | inhibition, % (concentration not given with the values) | actives 0.33% (n = 330,000);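 active means mean inhibition over replicate wells above about 20%, limit read from the data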;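 further: 0% = compound-free wells with enzyme and 100% = wells lacking proteasome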
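Material: human UCH37 enzyme supplied as purified proteasome complex. Measure: % inhibition of Ub-AMC cleavage fluorescence. Medium: pH 7.4 Tris-HCl (50 mM) with ovalbumin, ATP-MgCl2, DTT. Times: 30 min preincubation with enzyme, 25 min cleavage at room temperature. Detection: AMC fluorescence intensity at 355/460 nm.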
* marks the source's active call; other numbers are inactive results; i = inactive; . = no result shown. Sampled rows, rich in hits. Any-hit rate of the full collection: about 4.8%.

SMILES	NALP3 yeast inh	ALR H2O2 inh	NALP1 inh	Calb FLC	ATG4B inh	UCH37 DUB inh
O=C(Nc1ccccc1)ON=Cc1ccccc1Cl	.	.	.	.	.	1.5
C/C(CCC(=O)O)=N/Nc1ccc([N+](=O)[O-])cc1[N+](=O)[O-]	5.4	-1.9	-15.6	-18.4	3.5	.
Fc1ccc(C=Nn2c(COc3ccccc3)n[nH]c2=S)cc1	.	.	.	.	.	3.6
CN1C(=O)C(=NOC(=O)c2cccc3ccccc23)c2ccccc21	.	.	.	.	.	-3.2
O=C(O)c1ccccc1C(=O)NNc1ccc(F)cc1	5.5	45.4	4.2	101.9*	-4.2	3.4
CCOCC(=O)Nc1nc2ccccc2s1	30.5	86.5*	0.1	10.3	0.1	-2.4
Cc1ccccc1Nc1c(-c2ccccn2)nc2c(C)cccn12	-85.9	.	-5.7	3.0	6.1	4.4
CCC(C)S(=O)(=O)c1snnc1C (configuration not stated)	20.2	-0.6	2.1	1.3	-0.5	30.8*
Cc1ccc(CNC(=O)CS(=O)CC(=O)O)cc1 (configuration not stated)	6.9	-6.2	-12.6	2.5	-3.1	-0.1
CCOC(=O)N1CCN(C(=O)c2cc(-c3ccc(OCC)cc3)nc3ccccc23)CC1	11.0	-14.0	4.6	-25.1	-4.1	-282.7
CC(=NNC(=O)c1ccc(C)s1)c1ccncc1	.	.	.	.	.	4.3
N#CC(=NNc1cccc([N+](=O)[O-])c1)C(=O)c1ccc(Br)cc1	.	.	.	.	.	10.4
COc1ccc2c(/C=N/NS(=O)(=O)c3ccc(C)cc3)c[nH]c2c1	3.2	89.3*	14.7	11.4	-11.5	.
O=[N+]([O-])c1ccc(NN=Cc2c[nH]c3ccccc23)c(S(=O)(=O)Nc2ccc(Cl)cc2)c1	.	.	.	.	.	13.2
CC(CCC1CC(C)OC1=O)=NNC(N)=O (configuration not stated)	.	.	.	.	.	2.0
CCN(CCCNC(=O)COc1cc(=O)n(C)c2ccccc12)c1cccc(C)c1	3.5	98.5*	1.1	10.2	-13.0	-1.0
COc1cc2cnc(-c3ccsc3)cc2cc1OC	44.7	-1.3	.	.	-13.7	1.2
Cc1cc(F)ccc1NCc1ccccc1[N+](=O)[O-]	11.1	98.7*	18.4	32.1	11.2	-3.0
O=C(NN=Cc1ccc(Br)s1)c1ccncc1	.	.	.	.	.	10.3
O=C(NCCCN1CCCC1)c1ccc2c(c1)N(Cc1ccccc1)CCS2	5.7	99.3*	5.9	-8.6	5.5	i
CCN(CCCNC(=O)CN1C(=O)COc2ccccc21)c1ccccc1	12.0	98.8*	0.2	.	-11.1	2.4
COc1ccc(CN2C(=O)C3C4C=CC(C4)C3C2=O)cc1 (configuration not stated)	29.5	99.9*	-1.3	-16.4	4.0	-0.4
Oc1c(C(c2cccs2)N2CCN(c3ccccc3)CC2)sc2ncnn12 (configuration not stated)	4.1	97.0*	-2.3	-15.2	-9.1	4.4
COc1cc2c(cc1O)CC[n+]1cc3c(OC)c(OC)ccc3cc1-2	17.8	.	12.4	99.1*	-0.4	7.5
N#CC(C#N)=C1C=C2C=C(N3CCCCC3)CCC2CC1 (configuration not stated)	.	99.2*	23.2	.	-274.4	11.1
SMILES	NALP3 yeast inh	ALR H2O2 inh	NALP1 inh	Calb FLC	ATG4B inh	UCH37 DUB inh
Cc1ccc(NC(=O)CSC(N)=O)cc1Cl	7.3	99.5*	15.0	-26.8	-19.2	2.2
O=C(CCN1CCCCC1)c1ccccc1	0.5	46.6	25.4	-5.3	-5.2	1.9
CCCCC(=O)NNC(=S)NC(=O)c1ccc(C)cc1	28.1	98.5*	4.1	101.4*	8.8	-0.2
c1ccc(Nc2cccc(Nc3ccccc3)c2)cc1	16.1	97.9*	23.6	2.1	32.4	4.6
Cc1ccsc1C=NNC(=O)CNC(=O)c1ccco1	.	.	.	.	.	1.8
N#Cc1ccc(-c2csc(NNC(=O)c3ccccc3)n2)cc1	18.6	.	14.0	6.7	-0.6	3.0
COCCn1cnnc1SCC(=O)Nc1cc(C)on1	4.5	-11.9	.	.	4.1	4.2
O=C(CSc1nccn1-c1ncc(C(F)(F)F)cc1Cl)c1ccc(Cl)cc1	-3.1	9.4	9.8	3.7	-34.1	30.9*
COc1ccc(N=Cc2c(O)[nH]c3ccccc23)cc1	43.2	46.2	0.3	4.8	-16.7	6.3
CC(=NN1CCN(Cc2ccc(Cl)cc2)CC1)c1ccc([N+](=O)[O-])cc1	.	.	.	.	.	2.9
Cc1ccc(-n2c3c(c(=O)[nH]c2=S)C(C(F)(F)F)(C(F)(F)F)NC(=O)N3)cc1	8.2	4.4	41.2*	42.8	-0.8	-0.4
Nc1nonc1-n1nnc(C(=O)NN=Cc2cccnc2)c1CSc1ccc(Cl)cc1	.	.	.	.	.	5.1
c1ccc2[nH]c(-c3cscn3)nc2c1	.	-8.7	28.7	.	1.8	2.8
CC(=O)Nc1ccc(SCC(=O)c2ccc(Br)s2)cc1	22.2	99.1*	14.7	6.4	-2.5	12.0
Cc1ccccc1OCC(=O)NN=Cc1ccncc1	.	.	.	.	.	5.5
CCOc1ccc(CN(C(=O)c2oc3ccccc3c2C)C2CCS(=O)(=O)C2)cc1 (configuration not stated)	12.1	-12.4	16.4	100.5*	-4.4	1.2
Cc1ccc(CCNC(=O)CN2C(=O)COc3ccccc32)cc1	1.6	-1.7	9.1	2.0	2.5	1.3
O=[N+]([O-])c1ccc(O)c(C=NNc2ncnc3c2cnn3-c2ccccc2)c1	.	.	.	.	.	3.9
CCOC(=O)c1cnc2ccc(C)cc2c1Nc1ccc(N2CCOCC2)cc1	17.4	98.1*	.	96.2*	-4.8	6.7
COc1cccc(-c2nc3ccccc3c(=O)o2)c1	2.5	0.3	-9.2	1.4	-1.9	-3.9
CCOc1ccc(CCNC(=O)CS(=O)Cc2nc(-c3ccc(C)cc3)oc2C)cc1OCC (configuration not stated)	6.5	98.3*	19.2	-2.1	-6.4	1.3
CCOc1cccc(CNCCSc2nnnn2C)c1	-9.8	.	27.0*	-11.3	1.7	1.3
Cc1ccc(NC(=O)CC2Oc3ccccc3NC2=O)c(C)c1 (configuration not stated)	4.9	-3.4	-13.6	2.7	-4.5	4.4
Cc1ccc(C=NNC(=O)CSc2nc3nc(C)cc(C)n3n2)cc1	.	.	.	.	.	5.2
COc1cc(C=NNC(=O)Cn2nc([N+](=O)[O-])cc2C)cc(Br)c1OCc1ccccc1	.	.	.	.	.	4.6
SMILES	NALP3 yeast inh	ALR H2O2 inh	NALP1 inh	Calb FLC	ATG4B inh	UCH37 DUB inh
CCn1c(-c2ccc(C)cc2)n[nH]c1=S	20.9	9.9	6.6	2.8	5.2	1.1
C=CCn1c(N)cc(=O)nc1SCC(=O)Nc1ccc(C(=O)OCC)cc1	8.1	99.3*	1.8	2.5	1.0	-0.4
COc1cccc(CNC(=O)C2=Cc3cccc(OC)c3OC2)c1	12.8	95.8*	8.3	33.2	-3.8	1.6
Cc1onc(-c2ccccc2)c1C(=O)NN=Cc1c[nH]c2ccccc12	.	.	.	.	.	1.6
CCCCC(=O)NC(c1ccc(Cl)cc1Cl)c1ccc2cccnc2c1O (configuration not stated)	16.0	-6.1	10.4	96.5*	-1.2	.
CC(=NNC(=O)c1ccc(OC2CCCC2)cc1)c1ccc(C)s1	.	.	.	.	.	6.3
